Data published in ChEMBL document CHEMBL4428078, “Discovery of S3-Truncated, C-6 Heteroaryl Substituted Aminothiazine β-Site APP Cleaving Enzyme-1 (BACE1) Inhibitors” (J Med Chem, 2016).

Columns and labels:
[1] = Metabolic stability in rat liver microsomes assessed as compound remaining at 0.5 uM measured after 10 mins; assay type: ADME, Microsome; conditions: read-out: Stability
Method in brief: (§1)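 Test compound at 0.5 µM incubated 10 min with mouse, rat or human liver microsomes. Read-out is percent of parent compound remaining.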

[2] = molecular target: Beta-secretase 1 (Homo sapiens, UniProt P56817); test: Inhibition of BACE1 in human H4 cells expressing swedish mutant APP751 assessed as reduction in amyloid beta level measured after 19 hrs; assay type: cell-based
Sequence of Beta-secretase 1 (P56817 whole entry): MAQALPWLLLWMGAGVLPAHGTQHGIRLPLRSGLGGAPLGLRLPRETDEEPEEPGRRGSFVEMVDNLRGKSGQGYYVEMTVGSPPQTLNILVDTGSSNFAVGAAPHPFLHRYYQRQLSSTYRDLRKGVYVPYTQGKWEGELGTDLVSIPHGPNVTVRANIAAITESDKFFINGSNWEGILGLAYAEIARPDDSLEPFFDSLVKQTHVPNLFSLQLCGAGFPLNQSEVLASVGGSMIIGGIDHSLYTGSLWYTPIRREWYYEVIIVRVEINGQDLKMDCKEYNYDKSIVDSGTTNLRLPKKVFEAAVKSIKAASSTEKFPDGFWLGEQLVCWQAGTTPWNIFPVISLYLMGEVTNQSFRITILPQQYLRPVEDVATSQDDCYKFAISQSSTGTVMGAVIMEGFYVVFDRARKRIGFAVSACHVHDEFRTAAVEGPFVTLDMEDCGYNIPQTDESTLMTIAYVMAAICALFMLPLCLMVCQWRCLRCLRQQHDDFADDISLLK

[3] = Metabolic stability in mouse liver microsomes assessed as compound remaining at 0.5 uM measured after 10 mins; assay type: ADME, Microsome; conditions: read-out: Stability; method in brief: as §1
[4] = Metabolic stability in human liver microsomes assessed as compound remaining at 0.5 uM measured after 10 mins; assay type: ADME, Microsome; conditions: read-out: Stability; method in brief: as §1
[5] = Ratio of drug level in brain to plasma of mouse at 30 mg/kg, po measured at 3 hrs post dose; assay type: ADME, organism-based; conditions: read-out: BPR
Method in brief: (§2)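 Young mice given a single oral dose of 30 mg/kg. Total brain and plasma drug levels were measured 3 h post-dose and the brain/plasma ratio derived.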

[6] = Drug uptake in mouse brain at 30 mg/kg, po measured after 3 hrs; assay type: ADME, organism-based; conditions: read-out: Drug uptake; method in brief: as §2
[7] = Plasma concentration in mouse at 30 mg/kg, po measured after 3 hrs; assay type: ADME, organism-based; method in brief: as §2
[8] = test system: Mus musculus; test: In vivo inhibition of BACE1 in mouse assessed as reduction in brain amyloid beta level at 30 mg/kg, po measured after 3 hrs by ELISA relative to control; assay type: functional
Method in brief: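 Young mice dosed orally at 30 mg/kg. Brain Aβ was measured 3 h post-dose and expressed as percent reduction.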

[9] = test system: Rattus norvegicus; test: In vivo inhibition of BACE1 in po dosed rat assessed as reduction in brain amyloid beta40 level measured after 5 hrs by ELISA relative to control
[10] = test system: Rattus norvegicus; test: In vivo inhibition of BACE1 in po dosed rat assessed as reduction in brain amyloid beta42 level measured after 5 hrs by ELISA relative to control
[11] = test system: Rattus norvegicus; test: In vivo inhibition of BACE1 in po dosed rat assessed as reduction in total amyloid beta level in brain measured after 5 hrs by ELISA relative to control

| Compound | remaining at 10 min, 0.5 µM [1] | IC50 [2] | remaining at 10 min, 0.5 µM [3] | remaining at 10 min, 0.5 µM [4] | Kp at 3 h [5] | concentration at 3 h [6] | concentration at 3 h [7] | inhibition in vivo at 30 mg/kg [8] | inhibition [9] | inhibition [10] | inhibition [11] |
| --- | --- | --- | --- | --- | --- | --- | --- | --- | --- | --- | --- |
| Cc1noc(C(F)F)c1[C@@H]1C[C@@](C)(c2ccc(F)cc2F)N=C(N)S1 | 67% | 420 nM | 59% | 35% | – | – | – | – | – | – | – |
| Cc1onc(-c2ccc(F)cc2)c1[C@@H]1C[C@@](C)(c2ccc(F)cc2F)N=C(N)S1 | 35% | 320 nM | 23% | 24% | – | – | – | – | – | – | – |
| Cc1noc(C)c1[C@@H]1C[C@@](C)(c2ccc(F)cc2)N=C(N)S1 | 78% | 600 nM | 90% | 73% | – | – | – | – | – | – | – |

The next compounds have a lower IC50 [2] than those just listed; values first:

| remaining at 10 min, 0.5 µM [1] | IC50 [2] | remaining at 10 min, 0.5 µM [3] | remaining at 10 min, 0.5 µM [4] | Kp at 3 h [5] | concentration at 3 h [6] | concentration at 3 h [7] | Compound | inhibition in vivo at 30 mg/kg [8] | inhibition [9] | inhibition [10] | inhibition [11] |
| --- | --- | --- | --- | --- | --- | --- | --- | --- | --- | --- | --- |
| 20% | 230 nM | 6% | 39% | – | – | – | Cc1noc(-c2ccccc2)c1[C@@H]1C[C@@](C)(c2ccc(F)cc2F)N=C(N)S1 | – | – | – | – |
| 77% | 300 nM | 80% | 65% | – | – | – | Cc1nocc1[C@@H]1C[C@@](C)(c2ccc(F)cc2F)N=C(N)S1 | – | – | – | – |
| 13% | 160 nM | 12% | 38% | – | – | – | Cc1onc(-c2ccccc2)c1[C@@H]1C[C@@](C)(c2ccc(F)cc2F)N=C(N)S1 | – | – | – | – |
| 78% | 150 nM | 72% | 24% | 0.75 | 3.6 µM | 4.8 µM | Cc1noc(C)c1[C@@H]1C[C@@](C)(c2ccc(F)cc2F)N=C(N)S1 | 62% | Dose-dependent effect | Dose-dependent effect | Dose-dependent effect |
| 12% | 300 nM | 21% | 11% | – | – | – | Cc1noc(C)c1[C@@H]1C[C@@](C)(c2sccc2Cl)N=C(N)S1 | – | – | – | – |
